No end group written: not given here.
Tested on: CaM (Calmodulin-agarose)
Assay: CaM-agarose pulldown of TRPA1 constructs
Assay type: binding
Details: for CaM binding of MBP-tagged C-terminal peptides: expressed in HEK293T; for CaM binding of truncated hTRPA1 constructs: CaM-agarose pulldown, HEK293T lysate, immunoblot
Procedure, shortened: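 HEK293T cells were transfected with tagged TRPA1 constructs and lysed after 16-24 h in Tris pH 8.0 buffer containing 5 mM DDM and 500 µM EGTA. Free Ca²⁺ was set with CaCl₂, calculated from EGTA constants. 100 µg lysate was incubated with CaM-agarose for 1 h at 4 °C, washed, then eluted with 5 mM EGTA. Detection was by anti-FLAG or anti-MBP immunoblot, with tubulin input control. Enrichment is relative to the maximum within each replicate.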

Row | Molecule | CaM binding of truncated hTRPA1 constructs | further results
1 | WT mouse: WT mouse TRPA1, MBP-tagged |  | CaM binding of TRPA1 species orthologues (MBP-tagged constructs, absence or presence of Ca2+, four independent experiments): bound CaM in a Ca^2+-dependent manner
2 | hTRPA1^1079–1119: MBP-tagged full hTRPA1 unresolved C-terminus (EDDDSHCSFQDRFKKEQMEQRNSRWNTVLRAVKAKTHHLEP; also: MBP-tagged) |  | CaM binding of MBP-tagged C-terminal peptides (absence or presence of Ca2+): bound CaM in a Ca^2+-dependent manner
3 | hTRPA1^1099–1119: MBP-tagged smaller fragment of hTRPA1 C-terminus (RNSRWNTVLRAVKAKTHHLEP; also: MBP-tagged) |  | CaM binding of MBP-tagged C-terminal peptides (absence or presence of Ca2+): bound CaM in a Ca^2+-dependent manner
4 | hTRPA1^M62-T1078: hTRPA1 construct containing full ARD but lacking the structurally unresolved N- and C-termini (protein) MDTFFLHYAAAEGQIELMEKITRDSSLEVLHEMDDYGNTPLHCAVEKNQIESVKFLLSRGANPNLRNFNMMAPLHIAVQGMNNEVMKVLLEHRTIDVNLEGENGNTAVIIACTTNNSEALQILLKKGAKPCKSNKWGCFPIHQAAFSGSKECMEIILRFGEEHGYSRQLHINFMNNGKATPLHLAVQNGDLEMIKMCLDNGAQIDPVEKGRCTAIHFAATQGATEIVKLMISSYSGSVDIVNTTDGCHETMLHRASLFDHHELADYLISVGADINKIDSEGRSPLILATASASWNIVNLLLSKGAQVDIKDNFGRNFLHLTVQQPYGLKNLRPEFMQMQQIKELVMDEDNDGCTPLHYACRQGGPGSVNNLLGFNVSIHSKSKDKKSPLHFAASYGRINTCQRLLQDISDTRLLNEGDLHGMTPLHLAAKNGHDKVVQLLLKKGALFLSDHNGWTALHHASMGGYTQTMKVILDTNLKCTDRLDEDGNTALHFAAREGHAKAVALLLSHNADIVLNKQQASFLHLALHNKRKEVVLTIIRSKRWDECLKIFSHNSPGNKCPITEMIEYLPECMKVLLDFCMLHSTEDKSCRDYYIEYNFKYLQCPLEFTKKTPTQDVIYEPLTALNAMVQNNRIELLNHPVCKEYLLMKWLAYGFRAHMMNLGSYCLGLIPMTILVVNIKPGMAFNSTGIINETSDHSEILDTTNSYLIKTCMILVFLSSIFGYCKEAGQIFQQKRNYFMDISNVLEWIIYTTGIIFVLPLFVEIPAHLQWQCGAIAVYFYWMNFLLYLQRFENCGIFIVMLEVILKTLLRSTVVFIFLLLAFGLSFYILLNLQDPFSSPLLSIIQTFSMMLGDINYRESFLEPYLRNELAHPVLSFAQLVSFTIFVPIVLMNLLIGLAVGDIAEVQKHASLKRIAMQVELHTSLEKKLPLWFLRKVDQKSTIVYPNKPRSGGMLFHIFCFLFCTGEIRQEIPNADKSLEMEILKQKYRLKDLTFLLEKQHELIKLIIQKMEIISET | failed to bind CaM | 
5 | L1107A (protein, UniProt O75762 1-1119, looked up, variant L1107A) Transient receptor potential …: MKRSLRKMWRPGEKKEPQGVVYEDVPDDTEDFKESLKVVFEGSAYGLQNFNKQKKLKRCDDMDTFFLHYAAAEGQIELMEKITRDSSLEVLHEMDDYGNTPLHCAVEKNQIESVKFLLSRGANPNLRNFNMMAPLHIAVQGMNNEVMKVLLEHRTIDVNLEGENGNTAVIIACTTNNSEALQILLKKGAKPCKSNKWGCFPIHQAAFSGSKECMEIILRFGEEHGYSRQLHINFMNNGKATPLHLAVQNGDLEMIKMCLDNGAQIDPVEKGRCTAIHFAATQGATEIVKLMISSYSGSVDIVNTTDGCHETMLHRASLFDHHELADYLISVGADINKIDSEGRSPLILATASASWNIVNLLLSKGAQVDIKDNFGRNFLHLTVQQPYGLKNLRPEFMQMQQIKELVMDEDNDGCTPLHYACRQGGPGSVNNLLGFNVSIHSKSKDKKSPLHFAASYGRINTCQRLLQDISDTRLLNEGDLHGMTPLHLAAKNGHDKVVQLLLKKGALFLSDHNGWTALHHASMGGYTQTMKVILDTNLKCTDRLDEDGNTALHFAAREGHAKAVALLLSHNADIVLNKQQASFLHLALHNKRKEVVLTIIRSKRWDECLKIFSHNSPGNKCPITEMIEYLPECMKVLLDFCMLHSTEDKSCRDYYIEYNFKYLQCPLEFTKKTPTQDVIYEPLTALNAMVQNNRIELLNHPVCKEYLLMKWLAYGFRAHMMNLGSYCLGLIPMTILVVNIKPGMAFNSTGIINETSDHSEILDTTNSYLIKTCMILVFLSSIFGYCKEAGQIFQQKRNYFMDISNVLEWIIYTTGIIFVLPLFVEIPAHLQWQCGAIAVYFYWMNFLLYLQRFENCGIFIVMLEVILKTLLRSTVVFIFLLLAFGLSFYILLNLQDPFSSPLLSIIQTFSMMLGDINYRESFLEPYLRNELAHPVLSFAQLVSFTIFVPIVLMNLLIGLAVGDIAEVQKHASLKRIAMQVELHTSLEKKLPLWFLRKVDQKSTIVYPNKPRSGGMLFHIFCFLFCTGEIRQEIPNADKSLEMEILKQKYRLKDLTFLLEKQHELIKLIIQKMEIISETEDDDSHCSFQDRFKKEQMEQRNSRWNTVARAVKAKTHHLEP |  | CaM binding at basal Ca2+ concentration (basal Ca2+, n=3 independent experiments): partial reduction in binding
6 | hTRPA1^Δ1079–1119 (protein) MKRSLRKMWRPGEKKEPQGVVYEDVPDDTEDFKESLKVVFEGSAYGLQNFNKQKKLKRCDDMDTFFLHYAAAEGQIELMEKITRDSSLEVLHEMDDYGNTPLHCAVEKNQIESVKFLLSRGANPNLRNFNMMAPLHIAVQGMNNEVMKVLLEHRTIDVNLEGENGNTAVIIACTTNNSEALQILLKKGAKPCKSNKWGCFPIHQAAFSGSKECMEIILRFGEEHGYSRQLHINFMNNGKATPLHLAVQNGDLEMIKMCLDNGAQIDPVEKGRCTAIHFAATQGATEIVKLMISSYSGSVDIVNTTDGCHETMLHRASLFDHHELADYLISVGADINKIDSEGRSPLILATASASWNIVNLLLSKGAQVDIKDNFGRNFLHLTVQQPYGLKNLRPEFMQMQQIKELVMDEDNDGCTPLHYACRQGGPGSVNNLLGFNVSIHSKSKDKKSPLHFAASYGRINTCQRLLQDISDTRLLNEGDLHGMTPLHLAAKNGHDKVVQLLLKKGALFLSDHNGWTALHHASMGGYTQTMKVILDTNLKCTDRLDEDGNTALHFAAREGHAKAVALLLSHNADIVLNKQQASFLHLALHNKRKEVVLTIIRSKRWDECLKIFSHNSPGNKCPITEMIEYLPECMKVLLDFCMLHSTEDKSCRDYYIEYNFKYLQCPLEFTKKTPTQDVIYEPLTALNAMVQNNRIELLNHPVCKEYLLMKWLAYGFRAHMMNLGSYCLGLIPMTILVVNIKPGMAFNSTGIINETSDHSEILDTTNSYLIKTCMILVFLSSIFGYCKEAGQIFQQKRNYFMDISNVLEWIIYTTGIIFVLPLFVEIPAHLQWQCGAIAVYFYWMNFLLYLQRFENCGIFIVMLEVILKTLLRSTVVFIFLLLAFGLSFYILLNLQDPFSSPLLSIIQTFSMMLGDINYRESFLEPYLRNELAHPVLSFAQLVSFTIFVPIVLMNLLIGLAVGDIAEVQKHASLKRIAMQVELHTSLEKKLPLWFLRKVDQKSTIVYPNKPRSGGMLFHIFCFLFCTGEIRQEIPNADKSLEMEILKQKYRLKDLTFLLEKQHELIKLIIQKMEIISET | ablated Ca^2+/CaM binding | 

Second part, led by results:

Row | CaM binding of truncated hTRPA1 constructs | Molecule | further results
7 | did not affect Ca^2+/CaM binding | hTRPA1^Δ1–61 (protein) MDTFFLHYAAAEGQIELMEKITRDSSLEVLHEMDDYGNTPLHCAVEKNQIESVKFLLSRGANPNLRNFNMMAPLHIAVQGMNNEVMKVLLEHRTIDVNLEGENGNTAVIIACTTNNSEALQILLKKGAKPCKSNKWGCFPIHQAAFSGSKECMEIILRFGEEHGYSRQLHINFMNNGKATPLHLAVQNGDLEMIKMCLDNGAQIDPVEKGRCTAIHFAATQGATEIVKLMISSYSGSVDIVNTTDGCHETMLHRASLFDHHELADYLISVGADINKIDSEGRSPLILATASASWNIVNLLLSKGAQVDIKDNFGRNFLHLTVQQPYGLKNLRPEFMQMQQIKELVMDEDNDGCTPLHYACRQGGPGSVNNLLGFNVSIHSKSKDKKSPLHFAASYGRINTCQRLLQDISDTRLLNEGDLHGMTPLHLAAKNGHDKVVQLLLKKGALFLSDHNGWTALHHASMGGYTQTMKVILDTNLKCTDRLDEDGNTALHFAAREGHAKAVALLLSHNADIVLNKQQASFLHLALHNKRKEVVLTIIRSKRWDECLKIFSHNSPGNKCPITEMIEYLPECMKVLLDFCMLHSTEDKSCRDYYIEYNFKYLQCPLEFTKKTPTQDVIYEPLTALNAMVQNNRIELLNHPVCKEYLLMKWLAYGFRAHMMNLGSYCLGLIPMTILVVNIKPGMAFNSTGIINETSDHSEILDTTNSYLIKTCMILVFLSSIFGYCKEAGQIFQQKRNYFMDISNVLEWIIYTTGIIFVLPLFVEIPAHLQWQCGAIAVYFYWMNFLLYLQRFENCGIFIVMLEVILKTLLRSTVVFIFLLLAFGLSFYILLNLQDPFSSPLLSIIQTFSMMLGDINYRESFLEPYLRNELAHPVLSFAQLVSFTIFVPIVLMNLLIGLAVGDIAEVQKHASLKRIAMQVELHTSLEKKLPLWFLRKVDQKSTIVYPNKPRSGGMLFHIFCFLFCTGEIRQEIPNADKSLEMEILKQKYRLKDLTFLLEKQHELIKLIIQKMEIISETEDDDSHCSFQDRFKKEQMEQRNSRWNTVLRAVKAKTHHLEP | 
8 | failed to bind CaM in vitro | hTRPA1^S488-T1078: minimal hTRPA1 construct previously used for structural determination, retains the CaMBD (protein) SPLHFAASYGRINTCQRLLQDISDTRLLNEGDLHGMTPLHLAAKNGHDKVVQLLLKKGALFLSDHNGWTALHHASMGGYTQTMKVILDTNLKCTDRLDEDGNTALHFAAREGHAKAVALLLSHNADIVLNKQQASFLHLALHNKRKEVVLTIIRSKRWDECLKIFSHNSPGNKCPITEMIEYLPECMKVLLDFCMLHSTEDKSCRDYYIEYNFKYLQCPLEFTKKTPTQDVIYEPLTALNAMVQNNRIELLNHPVCKEYLLMKWLAYGFRAHMMNLGSYCLGLIPMTILVVNIKPGMAFNSTGIINETSDHSEILDTTNSYLIKTCMILVFLSSIFGYCKEAGQIFQQKRNYFMDISNVLEWIIYTTGIIFVLPLFVEIPAHLQWQCGAIAVYFYWMNFLLYLQRFENCGIFIVMLEVILKTLLRSTVVFIFLLLAFGLSFYILLNLQDPFSSPLLSIIQTFSMMLGDINYRESFLEPYLRNELAHPVLSFAQLVSFTIFVPIVLMNLLIGLAVGDIAEVQKHASLKRIAMQVELHTSLEKKLPLWFLRKVDQKSTIVYPNKPRSGGMLFHIFCFLFCTGEIRQEIPNADKSLEMEILKQKYRLKDLTFLLEKQHELIKLIIQKMEIISET | 

Source: publication PMC11661184 (bioRxiv, 2024)
